Among all 2,300 compounds or so, fewer than 10 were called active. These entries were drawn from the full list. A number with no mark means an inactive call.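 How the source made its calls: active means duplicate-mean ratio percent above the mean of iodide-only control wells, which defines zero, plus 5 of their SD; inactive means the rest.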
The compounds below were run against Chloride channel protein 1 (Rattus norvegicus) (UniProt P35524) (assay: blockers of rat ClC-1 channel – cell-based, voltage-dependent ClC-1, selectivity assay for TMEM16A inhibitor project (AID 652236;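 further: higher percent means stronger block of ClC-1 iodide influx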)). Conditions: CHO ClC-1-YFP, iodide influx fluorescence quench; at 10 µM; iodide control reads 0, buffer control 100.
Chain of Chloride channel protein 1 (Rattus norvegicus) (P35524 whole entry, looked up): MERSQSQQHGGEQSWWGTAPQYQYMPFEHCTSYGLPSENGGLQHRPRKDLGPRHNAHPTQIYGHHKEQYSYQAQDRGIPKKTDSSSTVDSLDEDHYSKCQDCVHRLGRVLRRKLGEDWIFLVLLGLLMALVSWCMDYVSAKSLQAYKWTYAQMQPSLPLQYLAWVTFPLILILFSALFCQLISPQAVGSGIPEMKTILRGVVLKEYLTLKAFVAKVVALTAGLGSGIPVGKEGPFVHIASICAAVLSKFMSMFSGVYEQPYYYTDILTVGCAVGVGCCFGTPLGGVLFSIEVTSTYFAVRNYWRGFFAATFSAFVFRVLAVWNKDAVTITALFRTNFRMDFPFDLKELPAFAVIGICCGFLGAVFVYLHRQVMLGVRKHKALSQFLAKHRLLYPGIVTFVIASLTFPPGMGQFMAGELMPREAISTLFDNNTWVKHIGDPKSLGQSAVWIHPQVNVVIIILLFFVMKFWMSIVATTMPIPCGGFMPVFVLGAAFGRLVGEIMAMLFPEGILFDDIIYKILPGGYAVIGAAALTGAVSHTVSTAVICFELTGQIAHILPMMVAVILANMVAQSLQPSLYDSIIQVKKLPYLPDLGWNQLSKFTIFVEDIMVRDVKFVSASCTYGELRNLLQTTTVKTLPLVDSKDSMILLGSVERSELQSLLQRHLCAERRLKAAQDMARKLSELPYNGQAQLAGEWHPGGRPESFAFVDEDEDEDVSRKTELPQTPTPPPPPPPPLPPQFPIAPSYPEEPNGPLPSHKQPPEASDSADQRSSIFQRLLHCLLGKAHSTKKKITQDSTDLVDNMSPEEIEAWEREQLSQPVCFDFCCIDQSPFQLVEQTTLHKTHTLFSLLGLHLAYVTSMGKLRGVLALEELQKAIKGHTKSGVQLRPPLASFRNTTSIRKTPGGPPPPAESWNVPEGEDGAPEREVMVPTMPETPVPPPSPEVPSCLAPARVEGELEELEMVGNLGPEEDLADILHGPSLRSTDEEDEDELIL
Method in brief: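 material = ClC-1 CHO cells with mutant YFP H148Q/I152L | buffer or medium = HBSS-HEPES pH 7.4, sodium gluconate substituted for NaCl | times = 20 min room-temperature pre-incubation, 10 s baseline, 50 s post-iodide reads | signal = kinetic iodide-induced YFP fluorescence quench, 1 Hz | control set = buffer-only controls and iodide controls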

Compound	ratio percent
S=C(NCC1CCCO1)N1CCN(c2ccc(Cl)c(Cl)c2)CC1 (configuration not stated)	-16.5%
COc1ccc(Cl)cc1NC(=O)CCS(=O)(=O)c1cc2c(cc1C)NC(=O)CO2	-11%
CCc1cc2c(N3CCN(c4nnc(CC)s4)CC3)ncnc2s1	-5%
Cc1cccc(-n2c(SCC(N)=O)nc3c(c2=O)C2(CCCCC2)Cc2ccccc2-3)c1	-9.5%
Cc1ccc(-c2csc(-c3c[nH]c4ccccc34)n2)cc1	-9.5%
CCCCCc1ccc(-c2ccc(C(=O)O)cc2)nc1	-6%
Cn1c(=O)n(C)c2cc(S(=O)(=O)N3CCCc4ccccc43)ccc21	-7.5%
O=C(Nc1ccccc1)c1ccccc1NC(=O)C(F)(F)F	-15%
Cc1ccc(NC(=O)C(C)c2cccc(C(=O)c3ccccc3)c2)cc1 (configuration not stated)	-13.5%
CSc1cccc(NC(=S)N(C(C)C)C(C)c2ccccn2)c1 (configuration not stated)	-3%
CC(C)(C)C(=O)/C(C#N)=C/c1ccc(O)cc1	-8%
C=C(C)Cn1c(C)cc(C)c(S(=O)(=O)c2ccccc2C)c1=O	-6%
CCCOc1ccc(Cc2c(Cl)nc(SC)nc2NC)cc1	-27.5%
CC(NC(=O)c1ccco1)C(=O)Nc1nc(-c2ccccn2)cs1 (configuration not stated)	-2.5%
Cc1ccc2c(c1)N(CC(=O)N1CCCc3ccccc31)C(=O)C(C)O2 (configuration not stated)	-3%
Cn1c(CCN2CCCCCC2)nc2cc(NC(=O)Nc3ccccc3)ccc21	-1.5%
Cc1cc(C)cc(NS(=O)(=O)c2ccc(Oc3ncc(C(F)(F)F)cc3Cl)cc2)c1	-9.5%
CN(c1cccc(NC(=O)c2ccc(CN3CCc4ccccc4C3)cc2)c1)S(C)(=O)=O	-8%
COc1ccc(S(=O)(=O)NCCCCOc2ccc(Cl)cc2)cc1	-32.5%
COc1ccc(NC(=O)C2=CC(c3ccc(OC)c(OC)c3)=NS(=O)(=O)N2C)cc1	-3.5%
Cc1ccccc1-n1nnnc1SCCCC(=O)c1ccc(F)cc1	-11%
COc1ccc(-c2nc(CCNC(=O)c3ccc(Br)o3)cs2)cc1	-12%
O=C(CN1CCN(C(=S)NC2CCCC2)CC1)Nc1ccc(Oc2ccccc2)cc1	-15.5%
CCOC(=O)C1CCN(c2ncnc3c2oc2ccc(Br)cc23)CC1	-36.5%
Cc1cc(C=O)c(C)n1-c1ccc(NC2CCCCC2)c([N+](=O)[O-])c1	-10.5%
O=C(O)c1ccc(NC(=O)C2CCCCC2)cc1	-7%

Compound	ratio percent
Cc1nc(CNS(=O)(=O)c2ccc(Oc3ccccc3)cc2)cs1	-6.5%
S=C(NCc1cccs1)Nc1ccc(Cl)cc1	-12.5%
N#CC1=C(SCc2ccccc2)NC(=O)C(C#N)C12CCCC2 (configuration not stated)	-12.5%
C=CCSc1nsc(NC(=O)Nc2cccc(C(C)=O)c2)n1	-15.5%
O=C(Nc1nc(-c2ccc3c(c2)OCO3)cs1)c1ccncc1	-13.5%
CCC(=O)Nc1ccc2nc(C)n(Cc3ccccc3Cl)c(=O)c2c1	-2%
O=C(N/N=C/c1cc(Cl)cc([N+](=O)[O-])c1O)C(O)(c1ccccc1)c1ccccc1	-7%
O=S1(=O)CCN(Cc2ccccc2Cl)CC1	-3.5%
O=C(NC(=S)Nc1ccccc1C(=O)O)c1ccc(-c2ccc(Br)cc2)o1	-15%
O=C(COC(=O)CCc1c[nH]c(=O)[nH]1)Nc1ccccc1Cl	-14%
c1ccc(-c2nnc(SCc3nc4ccccc4[nH]3)o2)cc1	-14%
O=C1c2ccccc2C(Nc2ccc3c(c2)OCCO3)N1Cc1ccco1 (configuration not stated)	-13%
Cc1ccc(NC(=O)CN(C)CC(=O)Nc2cccc(F)c2)cc1[N+](=O)[O-]	-20.5%
COC(=O)c1ccc(COC(=O)c2c(C)nn(Cc3ccccc3Cl)c2Cl)o1	-2%
CCn1nccc1C(=O)Nc1ccc(S(=O)(=O)NC23CC4CC(CC(C4)C2)C3)cc1	-8.5%
COc1ccc2[nH]cc(/C=C(/C#N)S(=O)(=O)c3ccccc3)c2c1	-11.5%
CC1=NN(c2cccc(Cl)c2)C(=O)C12CC(C)=C(C)CS2 (configuration not stated)	-13.5%
O=C(CSCc1ccc(Cl)cc1)N1CCN(Cc2ccc3c(c2)OCO3)CC1	2.5%
COc1ccc(CCC(=O)c2ccc(OC)cc2)cc1	-4%
Fc1ccc2[nH]c3c(N4CCSCC4)ncnc3c2c1	-36.5%
O=C(CNCCC1=CCCCC1)Nc1ccccc1N1CCCCCC1	-9%
CN(C)c1cc[n+](Cc2ccccc2)cc1	-5%
Cc1ccc(-n2[nH]c(C)c(/C=N/N3C(=O)c4cccc5cccc(c45)C3=O)c2=O)cc1	-16%
Cc1nc(SCC(=O)N2CCc3ccccc3C2)c2c(C)c(C)sc2n1	-16%
O=C(NCCc1ccc2c(c1)OCCO2)c1cc2ccccc2o1	-21%
Cc1ccc(F)cc1NC(=O)Cc1nn(C)c(=O)c2ccccc12	-14%

Compound	ratio percent
Cc1ccc(N)cc1-n1c(C)ccc1C	-8%
CCOC(=O)C(Sc1ncc(C#N)c(N)n1)C(C)C (configuration not stated)	-18%
Fc1ccc(CSc2nnc(-c3cc4c(s3)-c3ccccc3CC4)o2)cc1	-3%
N#Cc1nc(COc2ccc(-c3ccccc3)cc2)oc1NCc1cccnc1	-19%
Cc1nc2c(C(=O)NCc3ccc4c(c3)OCO4)c[nH]n2c(=O)c1Cc1ccccc1F	-1.5%
COc1cc(CC(=O)Nc2nc(-c3ccc(F)c(F)c3)cs2)cc(OC)c1OC	-7%
CN(Cc1cccnc1)C(=O)c1cc(COc2ccc3ncccc3c2)on1	-24%
Cc1ccc(-c2noc(CSc3nnnn3-c3ccccc3)n2)cc1	-1.5%
S=C(NCc1ccc(Cl)cc1)NC12CC3CC(CC(C3)C1)C2	-20.5%
Cc1[nH]n(-c2cccc(Cl)c2)c(=O)c1-c1ccc(Cl)cc1	-15%
COC(=O)c1ccc(NC(=O)c2ccccc2NS(=O)(=O)c2ccccc2)cc1	-22.5%
Cc1noc(C)c1COC(=O)c1cc2ccccc2cc1O	-10.5%
CCOC(=O)N1CC=C2C(C#N)=C(N)C(C#N)(C#N)[C@H](c3cccs3)[C@H]2C1	-6.5%
CCOC(=O)c1cccc(NC(=O)CCn2nnc3ccccc32)c1	-15%
COc1cccc(CNS(=O)(=O)c2ccc3c(c2)CC(C)N3C(=O)C2CCC2)c1 (configuration not stated)	-19.5%
O=C(Nc1cccc(S(=O)(=O)Nc2ccc(Cl)cc2)c1)c1ccc2c(c1)OCCO2	-24.5%
Cc1nc2ccccc2cc1OCc1ccc(F)cc1	-17%
CCCC(=O)Nc1ccccc1N1CCN(C(=O)c2ccccc2)CC1	-12.5%
CC1CCN(C(=O)c2ccc(CSc3ccc(Cl)cc3)cc2)CC1	-22.5%
CC(=O)c1c(C)[nH]c(C(=O)COC(=O)c2cccc(S(=O)(=O)N(C)c3ccccc3)c2)c1C	-31%
CN1c2ccc(C=O)c3c(C=O)ccc(c23)N(C)C1(C)C	-24.5%
COc1ccc(C(=O)NC2CCCc3c2cnn3-c2cccc(C)c2C)c(OC)n1 (configuration not stated)	-21.5%
COc1ccc(CNc2nnnn2C)cc1	-10.5%
CCOC(=O)C1=C(CN2CCc3ccccc32)NC(=O)NC1c1cccc([N+](=O)[O-])c1 (configuration not stated)	-12%
CSc1nnc2c(n1)OC(c1ccsc1)N(C(C)=O)c1ccccc1-2 (configuration not stated)	-3.5%
Cc1nc(C)c(-c2csc(NCCc3ccccc3)n2)s1	-9%

Compound	ratio percent
CSc1nsc(NC(=O)Nc2ccccc2)n1	-7.5%
N#Cc1nc(N)nc(N(c2ccccc2)c2ccccc2)n1	-2%
CCCc1cc(=S)n2c([nH]c3ccccc32)c1C#N	-9.5%
C=CCn1c(SCC(=O)Nc2nc3ccccc3s2)nnc1-c1ccccc1O	-17.5%
CCCCNC(=O)CSc1nc2n[nH]c(C)c2c(=N)n1-c1cccc(Cl)c1C	-4.5%
COc1ccc(OCC(=O)NCCc2ccc(S(N)(=O)=O)cc2)cc1	-14%
O=c1cc(C(F)(F)F)[nH]c(=O)n1C1CCCCC1	0%
Cc1ccc(-n2ncc3c(N4CCN(c5ccc(F)cc5)CC4)ncnc32)c(C)c1	-13%
Cc1cccc(N=Nc2c(O)[nH]c3ccc(F)cc23)c1	2.5%
Cc1ccc(C)c(N2CCN(C(=O)CCCCn3c(=O)[nH]c4ccccc4c3=O)CC2)c1	-2%
CC(C)CNC(=S)NNC(=O)c1nn(C)cc1Cl	-14%
CCOC(=O)N1CCN(C(=O)c2ccc3c(c2)N(Cc2ccc(C)cc2)CCS3)CC1	-13%
Cc1ccc(C)c(N2CCN(S(=O)(=O)c3ccc4c(c3)oc(=O)n4C)CC2)c1	-27.5%
COc1ccc(-n2c(C)cc(C(=O)CSc3nnc(-c4cccs4)o3)c2C)cc1	-7%
Cn1c(CN2CCOCC2)nc2cc(NC(=O)c3ccc(Cl)cc3)ccc21	-9%
Cc1ccc2c(c1)N(S(=O)(=O)c1cc(-c3cc(C)no3)ccc1C)CCO2	-4%
Cc1ccc(N2C(=O)S/C(=C/c3cn(C)c4ccccc34)C2=O)cc1	-10%
CCCCn1ccnc1C(=O)c1cccc(S(=O)(=O)N2c3ccccc3CC2C)c1 (configuration not stated)	-3%
CCN(CC)S(=O)(=O)c1ccc(N(C)Cc2ccc(C(F)(F)F)cc2)nc1	-9%
O=C(COc1ccccc1)NCc1ccc2c(c1)OCO2	-4.5%
Cc1ccc(C(=O)O)cc1-c1ccc(/C=C2\SC(=O)N(CC(=O)Nc3ccc4c(c3)OCO4)C2=O)o1	-5.5%
COc1ccc(CN(C)C(=O)CC(c2ccccc2)c2ccccc2)cc1	-8.5%
CC(=O)c1cc(CN2CCC(C(=O)Nc3cccc(-c4cscn4)c3)CC2)cs1	-16.5%
O=C1NC(=O)C2C1C(c1ccc([N+](=O)[O-])cc1)=NN2Cc1ccccc1 (configuration not stated)	-32%

From PubChem BioAssay AID652236 (Johns Hopkins Ion Channel Center, 2013)
